ASAP1 inh: blocks human ASAP1-stimulated Arf1 GTP hydrolysis | inhibition, % at 16.5 µM | GDP FP detection | 360,000 tested, 0.19% active | Q9ULH1; in the data active means inhibition above about 25%;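 further: 0% = vehicle with enzyme and substrate and 100% = no enzyme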
PAFAH1B3 inh: blocks human PAF acetylhydrolase 1B catalytic subunit 3; Q15102; recombinant PAFAH1B3, FP-rhodamine probe, fluorescence polarization; inhibition, % at 3.39 µM; 340,000 tested, 0.28% active;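 active means inhibition above the screen-wide average of all tested compounds plus 3 SD, cut at about 25% in these data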;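 further: 0% = enzyme with DMSO only and 100% = wells lacking PAFAH1B3 protein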
PAFAH1B2 inh: inhibitors of human PAFAH1B2. 340,000 tested, 1.2% active. recombinant PAFAH1B2, FP-rhodamine activity probe, fluorescence polarization. AID 492953. inhibition, % at 3.39 µM. P68402;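 active means inhibition above the mean of all tested compounds plus 3 SD, cut at about 24% in these data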;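 further: 0% = enzyme with DMSO and 100% = wells lacking PAFAH1B2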
ARFGAP1 inhibitor: inhibits rat ARF GTPase activating protein 1; Q62848; Arfgap1-stimulated ARF1 GTP hydrolysis, GDP FP detection; inhibition, % at 16.5 µM; 360,000 tested, 0.26% active; AID 651572;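 active means inhibition above a per-plate limit, mean inhibition of low control wells plus 3 SD, cut at about 25% in these data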;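 further: 0% = DMSO wells with enzyme and 100% = wells lacking Arfgap1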
Target sequence (Q62848 1-136 limits assumed): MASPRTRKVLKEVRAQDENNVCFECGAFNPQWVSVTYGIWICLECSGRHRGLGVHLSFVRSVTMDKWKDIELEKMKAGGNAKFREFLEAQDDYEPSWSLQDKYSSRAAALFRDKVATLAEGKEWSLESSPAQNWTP
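Material – truncated rat Arfgap1 GAP domain · Buffer or medium – HEPES-based buffer, pH 7.5 · Reagent – human ARF1(Δ1-17)-GTP substrate · Dosing – 16.5 µM single point, 1.26% DMSO · Schedule – GTP hydrolysis reaction 2 h at 25 °C · Technique – GDP detection by fluorescence polarization · Benchmarks – No-Arfgap1 wells (100%) versus DMSO full-reaction wells (0%) · Repeats – single replicate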
PAFAH2 FP inh: inhibitors of human PAFAH2; recombinant PAFAH2, FP-rhodamine activity probe, fluorescence polarization; inhibition, % at 3.39 µM; 340,000 tested, 0.99% active;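 active means inhibition above the mean over all tested compounds plus 3 SD, cut at about 30% in these data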;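 further: inhibitors block probe labeling of enzyme so polarization drops; 0% = enzyme with DMSO and 100% = wells lacking PAFAH2 protein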
pPAFAH FP inh: inhibitors of human plasma PAF acetylhydrolase (pPAFAH) | Q13093 | recombinant pPAFAH, FP-rhodamine probe fluorescence polarization | inhibition, % at 3.39 µM | 330,000 tested, 1.5% active;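 active means inhibition above the mean inhibition across the screen plus 3 SD, cut at about 25% in these data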;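 further: inhibitors block binding of the rhodamine activity-based probe so polarization drops; 0% = enzyme with DMSO and 100% = wells lacking pPAFAH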
Target sequence (Q13093 whole entry, looked up): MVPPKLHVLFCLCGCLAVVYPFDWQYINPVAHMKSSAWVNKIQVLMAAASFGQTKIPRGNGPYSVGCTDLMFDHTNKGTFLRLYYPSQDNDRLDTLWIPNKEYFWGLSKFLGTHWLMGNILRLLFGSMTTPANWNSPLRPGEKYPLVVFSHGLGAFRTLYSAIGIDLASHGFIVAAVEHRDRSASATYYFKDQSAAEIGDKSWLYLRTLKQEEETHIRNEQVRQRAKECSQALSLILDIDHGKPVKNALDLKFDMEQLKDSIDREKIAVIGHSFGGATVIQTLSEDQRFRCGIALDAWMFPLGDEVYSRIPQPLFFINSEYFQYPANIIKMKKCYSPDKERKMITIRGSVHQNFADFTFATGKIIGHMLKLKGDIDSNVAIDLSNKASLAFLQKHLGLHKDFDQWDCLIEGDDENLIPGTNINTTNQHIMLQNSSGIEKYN
* = called active by the depositor; x = not tested or not shown. Sampled rows, rich in hits. Any-hit rate of the full collection: about 2.8%.

SMILES	ASAP1 inh	PAFAH1B3 inh	PAFAH1B2 inh	ARFGAP1 inhibitor	PAFAH2 FP inh	pPAFAH FP inh
COC(CN(C)C(=O)C1CCC(CNS(=O)(=O)c2ccc(C)cc2)CC1)OC (stereo unspecified)	-3	-1	6	-10	-1	25*
O=C(Cc1c(C(=O)O)[nH]c2ccccc12)NCCN1CCN(c2cccc(Cl)c2)CC1	-18	9	25*	4	1	5
CC(=O)Nc1cccc(C(=O)OCC(=O)NC(=O)NC2CCCC2)c1	-3	x	x	-9	x	x
c1ccc(OCc2nn3c(Cn4nnc5ccccc54)nnc3s2)cc1	4	-4	24*	-1	0	13
O=C(CCSc1ccc(F)cc1)NNC(=O)c1ccc([N+](=O)[O-])cc1	2	2	28*	12	0	6
O=C(NCCc1ccc2c(c1)OCCO2)c1cc(S(=O)(=O)N2CCCC2)ccc1Cl	-16	6	-5	-7	-1	x
Cc1cc(Cl)ccc1C(O)c1ncc(-c2cccc3ccccc23)[nH]1 (stereo unspecified)	-6	x	x	1	x	x
O=C1C=C(OCCF)CC(c2ccccc2C(F)(F)F)O1 (stereo unspecified)	-7	x	x	0	x	x
O=C(c1ccc(=O)oc1)N1CCCc2ccccc21	-11	10	12	8	40*	25*
CC1(C(=O)Nc2ccc3c(c2)OCCO3)CN(S(C)(=O)=O)CC(=O)N1Cc1cccc(C(F)(F)F)c1 (stereo unspecified)	-6	x	x	10	x	x
COC/C=C/C1=CC2=CC(=O)C(C)(OC(=O)c3cnc4ccccc4n3)C(=O)C2=CN1c1ccc(OC)cc1 (stereo unspecified)	3	7	4	12	14	19
CC1=C/C(=C\c2ccc(Br)o2)C(=O)O1	1	-2	-5	-8	4	3
Cc1ccc(S(=O)(=O)Nc2cccc(C(=O)NCc3ccccn3)c2)cc1F	-22	8	4	11	6	7
Cc1ccc2c(c1)N(CC(=O)NCC1CCCO1)C(=O)C(C(C)C)O2 (stereo unspecified)	5	4	1	-2	1	8
CN1C(=O)/C(=C\c2ccccc2OCc2ccccc2)SC1=S	-10	-3	8	-1	-2	2
CN(Cc1ccccc1)C(=O)COC(=O)C12CC3CC(CC(Br)(C3)C1)C2	3	10	42*	-15	-18	2
O=C(O)c1cc(S(=O)(=O)N(Cc2ccccc2)c2ccc(Cl)cc2)ccc1Cl	-4	3	29*	3	-21	1
O=c1oc2c(-c3cccc(F)c3)cc(O)cc2s1	-12	11	13	-1	-12	27*
Cc1c(N=C2C=C(Br)C(=O)C(Br)=C2)c(=O)n(-c2ccccc2)n1C	11	2	35*	-10	16	x
O=C(Cc1c(F)cccc1Cl)Nc1cccc(S(=O)(=O)NC2=NCCCCC2)c1	-12	6	-1	15	-6	13
Cc1ccccc1OCCn1c(S(=O)(=O)O)nc2c(N)ncnc21	3	45*	28*	1	46*	4
Nc1c(N2CCCC2)cc(Cl)c2nonc12	x	66*	13	x	35*	15
O=C(NCCOC(=O)c1c(F)cccc1Cl)c1c(F)cccc1Cl	-28	6	-3	-1	0	x
Cc1ccc(S(=O)(=O)N2CC(O)CC2C(=O)OCC(=O)Nc2ccc([N+](=O)[O-])cc2C(F)(F)F)cc1C (stereo unspecified)	-7	1	3	-9	0	1
CC(NC(=O)COC(=O)c1ccc(OCC2CCCO2)cc1)c1ccccc1Cl (stereo unspecified)	12	-1	1	11	88*	25*
SMILES	ASAP1 inh	PAFAH1B3 inh	PAFAH1B2 inh	ARFGAP1 inhibitor	PAFAH2 FP inh	pPAFAH FP inh
CCOc1ccc(NCC(=O)N/N=C/C=C/c2ccccc2)cc1	14	5	1	-17	3	7
Cc1ccc2nc(-c3ccccc3)c(Cc3ccccc3C(F)(F)F)n2c1	-4	x	x	1	x	x
Nc1c(C(=O)Nc2ccccc2F)sc2nc(-c3cccnc3)ccc12	1	3	5	0	2	10
O=S(=O)(NCCCSc1ccccc1)c1ccccc1F	1	0	21	6	4	3
N/C(=N\OC(=O)Cc1ccccc1)c1cccc(Br)c1	7	7	30*	1	5	0
CCOC(=O)c1cc(-c2ccccc2)sc1NC(=O)CSc1nnc(N)s1	2	-2	1	9	0	25*
N#CCC(=O)Nc1ccc(C(=O)NCCC(c2ccccc2)c2ccccc2)cc1	-3	-9	-7	6	-13	34*
O=C(NCC(c1ccco1)N1CCCCC1)c1ccc(COc2ccc(Cl)cc2)cc1 (stereo unspecified)	-2	6	31*	-10	-4	x
O=C(O)c1cccc(N2C(=O)CSC2c2ccccc2)c1 (stereo unspecified)	7	6	27*	-5	-8	3
CCCCCCCCOC(=O)c1ccc(N)cc1	2	5	8	16	55*	32*
O=C(NC(=S)Nc1cnc2ccccc2c1)c1ccccc1	10	9	-3	17	-1	3
O=C1N[C@@H](Cc2c[nH]c3ccccc23)COC(=O)[C@H](Cc2ccc(F)cc2)C/C=C\C[C@H]1CC(=O)N(CCO)Cc1ccccc1	-4	6	10	5	3	2
CC(C)(CC(=O)O)CC(=O)N1CCN(c2cc(C(F)(F)F)nc3ccccc23)CC1	x	2	-3	x	-11	0
CC1CCN(C(=S)Nc2ccc3nc4n(c(=O)c3c2)CCCCC4)CC1	12	6	24*	-8	-6	7
O=[N+]([O-])c1ccc(S(=O)(=O)NN=CCCc2ccccc2)cc1	-5	-5	10	8	-5	x
Cc1cc(C)c([N+](=O)[O-])cc1-c1ccc(/C=N/c2c(-c3ccco3)nc3ccccn23)o1	13	8	5	7	17	32*
O=C(NCCN1CCC(n2c(=O)[nH]c3ccccc32)CC1)c1cccc(F)c1	-2	x	x	-6	x	x
COc1cc(C(C)=O)ccc1OCC(O)CNCC(O)c1ccccc1 (stereo unspecified)	2	9	7	-5	-2	-3
CCc1nc2ccc(C(=O)Nc3ccc(OC)c(OC)c3)cn2c1N(C)Cc1nccs1	6	x	x	-7	x	x
O=C(OCC(=O)C12CC3CC(CC(C3)C1)C2)c1ccc(O)cc1O	19	-3	26*	-7	33*	5
COc1ccccc1CN1CC(C(=O)NCC2(O)CCCCC2)CCC1=O (stereo unspecified)	-4	x	x	-4	x	x
CCOC(=O)C1CCN(C(=O)Nc2ccc3c(c2)nc(C)n3C)CC1	2	10	4	-7	-8	-1
COc1ccc(CCN(C)C(=O)CSc2nnc(C3CC3)n2N)cc1OC	19	3	4	16	4	2
O=C1NN(c2ccc(Cl)c(Cl)c2)C(=O)/C1=C/c1cccc(OC(=O)c2cccs2)c1	x	x	x	x	x	57*

Assay outcomes from PubChem.
